Measurements taken from ChEMBL document CHEMBL1141140, “Antifungal agents. 11. N-substituted derivatives of 1-[(aryl)(4-aryl-1H-pyrrol-3-yl)methyl]-1H-imidazole: synthesis, anti-Candida activity, and QSAR studies” (2005).
In brackets after ≈: the same amount, converted by molar mass.

Key:
[1] = test system: Candida albicans; assay: Ratio of the in vitro minimal inhibitory to that of bifonazole against Candida albicans (MIC(compound)/MIC(bifonazole)); assay type: functional
How it was run: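 Broth microdilution per NCCLS M27-A2 against 12 Candida albicans strains (AIDS oropharyngeal, HIV vulvovaginitis isolates, ATCC 24433 and 20891, lab strains 3153 and CA2). Inoculum ~10^4 cells/mL in RPMI 1640, pH 7.0; DMSO stocks 6.4 mg/mL, twofold dilutions 0.016–64 μg/mL; read at 24 h, 28 °C, no visible growth. Mean MIC over strains converted to μmol/mL, divided by bifonazole MIC.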

[2] = test system: Candida albicans; assay: In vitro concentration causing 50% inhibition of Candida albicans with percentage of resistant strains %R = 36 (MIC > 64 ug/mL) at a range of 0.5-2 ug/mL; assay type: functional
[3] = test system: Candida albicans; assay: In vitro minimal inhibitory concentration against Candida albicans with percentage of resistant strains %R = 36 (MIC > 64 ug/mL) at a range of 0.5-2 ug/mL; assay type: functional
[4] = test system: Candida albicans; assay: In vitro concentration causing 90% inhibition of Candida albicans with percentage of resistant strains %R = 36 (MIC > 64 ug/mL) at a range of 0.5-2 ug/mL; assay type: functional
[5] = test system: Candida albicans; assay: In vitro minimal inhibitory concentration against Candida albicans with percentage of resistant strains %R = 50 (MIC > 64 ug/mL) at a range of 0.5-2 ug/mL; assay type: functional
[6] = test system: Candida albicans; assay: In vitro concentration causing 90% inhibition of Candida albicans with percentage of resistant strains %R = 50 (MIC > 64 ug/mL) at a range of 0.5-2 ug/mL; assay type: functional
[7] = test system: Candida albicans; assay: In vitro concentration causing 50% inhibition of Candida albicans with percentage of resistant strains %R = 50 (MIC > 64 ug/mL) at a range of 0.5-2 ug/mL; assay type: functional
[8] = test system: Candida albicans; assay: In vitro concentration causing 50% inhibition of Candida albicans with percentage of resistant strains %R = 33.33 (MIC > 64 ug/mL) at a range of 1-4 ug/mL; assay type: functional
[9] = test system: Candida albicans; assay: In vitro minimal inhibitory concentration against Candida albicans with percentage of resistant strains %R = 33.33 (MIC > 64 ug/mL) at a range of 1-4 ug/mL; assay type: functional
[10] = test system: Candida albicans; assay: In vitro concentration causing 90% inhibition of Candida albicans with percentage of resistant strains %R = 33.33 (MIC > 64 ug/mL) at a range of 1-4 ug/mL; assay type: functional
[11] = test system: Candida albicans; assay: In vitro minimal inhibitory concentration against Candida albicans with percentage of resistant strains %R = 0 (MIC > 64 ug/mL) at a range of 0.062-2 ug/mL; assay type: functional
[12] = test system: Candida albicans; assay: In vitro concentration causing 50% inhibition of Candida albicans with percentage of resistant strains %R = 0 (MIC > 64 ug/mL) at a range of 0.062-2 ug/mL; assay type: functional
[13] = test system: Candida albicans; assay: In vitro concentration causing 90% inhibition of Candida albicans with percentage of resistant strains %R = 0 (MIC > 64 ug/mL) at a range of 0.062-2 ug/mL; assay type: functional
[14] = test system: Candida albicans; assay: In vitro minimal inhibitory concentration against Candida albicans with percentage of resistant strains %R = 16 (MIC > 64 ug/mL) at a range of 2-32 ug/mL; assay type: functional
[15] = test system: Candida albicans; assay: In vitro concentration causing 90% inhibition of Candida albicans with percentage of resistant strains %R = 16 (MIC > 64 ug/mL) at a range of 2-32 ug/mL; assay type: functional
[16] = test system: Candida albicans; assay: In vitro concentration causing 50% inhibition of Candida albicans with percentage of resistant strains %R = 16 (MIC > 64 ug/mL) at a range of 2-32 ug/mL; assay type: functional
[17] = test system: Candida albicans; assay: Ratio of the in vitro minimal inhibitory concentrations to that of bifonazole against Candida albicans (MIC(compound)/MIC(bifonazole)); assay type: functional
[18] = test system: Candida albicans; assay: In vitro concentration causing 50% inhibition of Candida albicans with percentage of resistant strains %R = 10 (MIC > 64 ug/mL) at a range of 0.5-8 ug/mL; assay type: functional
[19] = test system: Candida albicans; assay: In vitro minimal inhibitory concentration against Candida albicans with percentage of resistant strains %R = 10 (MIC > 64 ug/mL) at a range of 0.5-8 ug/mL; assay type: functional
[20] = test system: Candida albicans; assay: In vitro concentration causing 90% inhibition of Candida albicans with percentage of resistant strains %R = 10 (MIC > 64 ug/mL) at a range of 0.5-8 ug/mL; assay type: functional
[21] = test system: Candida albicans; assay: In vitro minimal inhibitory concentration against Candida albicans with percentage of resistant strains %R = 45.45 (MIC > 64 ug/mL) at a range of 0.125-0.5 ug/mL; assay type: functional
[22] = test system: Candida albicans; assay: In vitro concentration causing 90% inhibition of Candida albicans with percentage of resistant strains %R = 45.45 (MIC > 64 ug/mL) at a range of 0.125-0.5 ug/mL; assay type: functional
[23] = test system: Candida albicans; assay: In vitro concentration causing 50% inhibition of Candida albicans with percentage of resistant strains %R = 45.45 (MIC > 64 ug/mL) at a range of 0.125-0.5 ug/mL; assay type: functional
[24] = test system: Candida albicans; assay: In vitro concentration causing 90% inhibition of Candida albicans with percentage of resistant strains %R = 25 (MIC > 64 ug/mL) at a range of 0.062-0.25 ug/mL; assay type: functional
[25] = test system: Candida albicans; assay: In vitro concentration causing 50% inhibition of Candida albicans with percentage of resistant strains %R = 25 (MIC > 64 ug/mL) at a range of 0.062-0.25 ug/mL; assay type: functional
[26] = test system: Candida albicans; assay: In vitro minimal inhibitory concentration against Candida albicans with percentage of resistant strains %R = 25 (MIC > 64 ug/mL) at a range of 0.062-0.25 ug/mL; assay type: functional
[27] = test system: Candida albicans; assay: In vitro concentration causing 90% inhibition of Candida albicans with percentage of resistant strains %R = 33.33 (MIC > 64 ug/mL) at a range of 0.062-2 ug/mL; assay type: functional
[28] = test system: Candida albicans; assay: microbe, parasite or virus in culture
[29] = test system: Candida albicans; assay: In vitro concentration causing 50% inhibition of Candida albicans with percentage of resistant strains %R = 33.33 (MIC > 64 ug/mL) at a range of 0.062-2 ug/mL; assay type: functional

## Cn1cc(-c2ccccc2Cl)c(C(c2ccc(Cl)cc2Cl)n2ccnc2)c1 (stereo not given)
[1]
  Ratio: 0.36
[2]
  MIC50: 2 mg/L (≈ 4.8 µM)
[3]
  MIC: 1.71 mg/L (≈ 4.1 µM)
[4]
  MIC90: 2 mg/L (≈ 4.8 µM)

## Clc1ccc(C(c2c[nH]cc2-c2cccc3ccccc23)n2ccnc2)c(Cl)c1 (stereo not given)
[1]
  Ratio: 0.21
[5]
  MIC: 1 mg/L (≈ 2.39 µM)
[6]
  MIC90: 2 mg/L (≈ 4.78 µM)
[7]
  MIC50: 0.5 mg/L (≈ 1.2 µM)

## Cn1cc(-c2ccc(-n3cccc3)cc2)c(C(c2ccc(Cl)cc2Cl)n2ccnc2)c1 (stereo not given)
[1]
  Ratio: 0.62
[8]
  MIC50: 4 mg/L (≈ 8.94 µM)
[9]
  MIC: 3.12 mg/L (≈ 6.97 µM)
[10]
  MIC90: 4 mg/L (≈ 8.94 µM)

## C=CCn1cc(-c2ccc(Cl)cc2Cl)c(C(c2ccc(Cl)cc2Cl)n2ccnc2)c1 (stereo not given)
[1]
  Ratio: 0.12
[11]
  MIC: 0.65 mg/L (≈ 1.36 µM)
[12]
  MIC50: 0.25 mg/L (≈ 0.524 µM)
[13]
  MIC90: 1 mg/L (≈ 2.1 µM)

## Cn1cc(-c2ccc(Cl)cc2Cl)c(C(c2ccc(Cl)cc2Cl)n2ccnc2)c1 (stereo not given)
[1]
  Ratio: 2.9
[14]
  MIC: 14.6 mg/L (≈ 32.4 µM)
[15]
  MIC90: 32 mg/L (≈ 70.9 µM)
[16]
  MIC50: 8 mg/L (≈ 17.7 µM)

## c1ccc(-c2ccc(C(c3ccccc3)n3ccnc3)cc2)cc1 (stereo not given) [BIFONAZOLE]
[17]
  Ratio: 1
[18]
  MIC50: 2 mg/L (≈ 6.44 µM)
[19]
  MIC: 3.5 mg/L (≈ 11.3 µM)
[20]
  MIC90: 8 mg/L (≈ 25.8 µM)

## OC(Cn1cncn1)(Cn1cncn1)c1ccc(F)cc1F [FLUCONAZOLE]
[1]
  Ratio: 0.069
[21]
  MIC: 0.24 mg/L (≈ 0.784 µM)
[22]
  MIC90: 0.5 mg/L (≈ 1.63 µM)
[23]
  MIC50: 0.25 mg/L (≈ 0.816 µM)

## CCC(C)n1ncn(-c2ccc(N3CCN(c4ccc(OC[C@H]5CO[C@](Cn6cncn6)(c6ccc(Cl)cc6Cl)O5)cc4)CC3)cc2)c1=O (stereo not given in full) [ITRACONAZOLE]
[24]
  MIC90: 0.125 mg/L (≈ 0.177 µM)
[25]
  MIC50: 0.062 mg/L (≈ 0.0879 µM)
[26]
  MIC: 0.096 mg/L (≈ 0.136 µM)

## Clc1ccc(COC(Cn2ccnc2)c2ccc(Cl)cc2Cl)c(Cl)c1 (stereo not given) [MICONAZOLE]
[1]
  Ratio: 0.14
[27]
  MIC90: 1 mg/L (≈ 2.4 µM)
[28]
  MIC: 0.65 mg/L (≈ 1.56 µM)
[29]
  MIC50: 0.062 mg/L (≈ 0.149 µM)
